PfHsp90 yeast 2: growth inhibition of PfHsp90-expressing yeast, primary screen, antimalarial PfHsp90 inhibitor project, S. cerevisiae, BacTiter-Glo luminescence, single point, set 2 | BacTiter-Glo ATP, 48 h; yeast lacking PDR1 and PDR3 efflux regulators | inhibition, % at 9.4 µM | 0.32% of 310,000 active;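 active = every replicate shows inhibition above about 80%, whatever the replicate mean, limit read from the data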
AF4-AF9 inh: inhibitors of AF4 peptide binding to AF9, primary screen, biochemical, AlphaScreen, biotin-AF4 peptide, FLAG-AF9, single point; 0.47% of 350,000 active; AID 651704, 2012; inhibition, % at 10 µM; Protein AF-9 (Homo sapiens), P42568;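 active = every replicate reaching a set inhibition limit, whatever the replicate mean, cut at about 25% in these data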
Target sequence (P42568 whole entry, looked up): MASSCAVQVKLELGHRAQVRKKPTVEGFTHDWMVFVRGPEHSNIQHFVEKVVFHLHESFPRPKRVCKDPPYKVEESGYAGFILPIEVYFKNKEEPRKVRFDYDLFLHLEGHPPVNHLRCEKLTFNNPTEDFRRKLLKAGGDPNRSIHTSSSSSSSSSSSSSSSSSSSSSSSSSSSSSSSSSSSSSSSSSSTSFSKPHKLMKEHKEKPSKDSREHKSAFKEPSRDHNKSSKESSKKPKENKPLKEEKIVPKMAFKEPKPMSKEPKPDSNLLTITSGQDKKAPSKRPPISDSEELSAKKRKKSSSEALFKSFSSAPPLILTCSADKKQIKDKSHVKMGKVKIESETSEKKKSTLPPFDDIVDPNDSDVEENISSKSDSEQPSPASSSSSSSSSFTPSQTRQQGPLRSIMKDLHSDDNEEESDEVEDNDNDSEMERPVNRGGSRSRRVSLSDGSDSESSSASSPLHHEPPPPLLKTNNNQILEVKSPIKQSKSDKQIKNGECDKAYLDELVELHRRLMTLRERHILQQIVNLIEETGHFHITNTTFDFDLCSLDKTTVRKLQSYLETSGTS
S100A4 inh HTS: inhibitors of S100A4-myosin IIA peptide binding, primary screen, biochemical, fluorescence polarization, TAMRA-MyoIIA peptide; inhibition, % at 10.7 µM; 0.14% of 360,000 active; Protein S100-A4 (Homo sapiens), P26447;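 active = mean inhibition of at least 70% across replicates, with every replicate also reaching that level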
Target sequence (P26447 whole entry, looked up): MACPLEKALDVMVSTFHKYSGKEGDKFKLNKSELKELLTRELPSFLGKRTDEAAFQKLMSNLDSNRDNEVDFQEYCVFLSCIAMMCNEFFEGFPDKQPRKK
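Material: S100A4 monomer (human). Medium: Calcium-containing HEPES buffer, pH 7.2. Probe or stimulus: labelled myosin peptide probe, 5 nM. Compound dosing: one concentration per compound. Timing: polarization read 5 min after assay mix addition, stable 5–60 min. Benchmarks: DMSO as neutral control, TFP as positive control.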
rRNA inh HTS: reduced GFP signal of wild-type E. coli, primary screen, bacterial rRNA inhibitor project, GFP/RFP fluorescence, OD600, single point; 1.6% of 350,000 active; GFP signal change (wild-type ribosome), % (concentration not given with the values); E. coli WT GFP vs humanized-ribosome RFP mutants, 24 h; stronger effect = lower value; DMSO median 0, no signal -100; AID 720706, 2013;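 active = significant combined selectivity score with lowered wild-type GFP, culture density cut under 30%, mutant RFP and density less affected; inactive = any of these conditions unmet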
DENV2 CPE: inhibitors of DENV2 cytopathic effect, primary screen, cell-based, plate reader, single concentration | DENV2-infected cells, cytopathic effect rescue | CPE inhibition, % at 9.99 µM | 1.7% of 350,000 active | AID 651640, 2012; in the data active = CPE inhibition above about 20%, passing the limit was not always enough; tested in BHK-21 cells
Cneo AK release: Cryptococcus neoformans cell lysis inducers, primary screen, AK release luminescence, single concentration; AID 651654, 2012; lysis activity, % at 15 µM; 0.2% of 360,000 active; C. neoformans lysis, adenylate kinase release luminescence, 4 h; normalised: neutral wells 0, clomiphene wells 100;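 active = mean lysis activity across replicates of at least 80%, whatever share of replicates individually reach that level; inactive = mean lysis activity below 80%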
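Schedule: static 4 h at 37 °C with compound, 1 h detection; system: C. neoformans cells; benchmarks: Clomiphene as positive control; buffer or medium: fresh YPD medium; measure: luminescence rise reflecting yeast cell lysis; measured by: luminescent adenylate kinase detection reagent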
Numbers stand for hits; . = inactive; / = no result given. Rows were chosen to be rich in hits. Some 3.2% of all compounds tested hit in one or more screens of this group.

SMILES | PfHsp90 yeast 2 | AF4-AF9 inh | S100A4 inh HTS | rRNA inh HTS | DENV2 CPE | Cneo AK release
COc1c(O)cc2c(c1O)C1OC(CO)C(O)C(O)C1OC2=O (stereo not drawn) | . | . | . | -22.3 | . | .
C[C@@H]1CN([C@H](C)CO)C(=O)c2c(c3ccccc3n2C)-c2ccccc2CO[C@@H]1CN(C)Cc1ccc2c(c1)OCCN2C | / | 49.8 | . | . | . | /
CCCC1CCC(c2ccc(C(N)=O)cc2)CC1 (stereo not drawn) | . | / | / | / | / | .
CCC(=O)N(C)C[C@H]1Oc2ncc(-c3ccccc3C)cc2C(=O)N([C@H](C)CO)C[C@@H]1C | / | . | . | . | . | .
COc1ccccc1C(=O)Nc1ccc2c(c1)OC[C@@H](C)N(C)C[C@H](C)[C@H](OC)CN(C)C2=O | / | . | . | . | . | .
O=C(C[C@H]1CC[C@@H](NC(=O)Nc2ccc(F)cc2)[C@@H](CO)O1)NCc1cccc(F)c1 | / | . | . | . | . | .
CN1CCN(C2Cc3ccc(F)cc3Sc3cc(F)c(Cl)cc32)CC1 (stereo not drawn) | . | . | . | -42.5 | . | .
O=C(C1CC1)N1CC2(C1)[C@H](c1ccccc1)[C@@H](CO)N2Cc1nccs1 | / | . | . | . | 37 | /
CS(=O)(=O)N1[C@@H]2CNC[C@H]1C2c1ccc(-c2ccccc2)cc1 (stereo partly drawn) | / | . | . | . | 79.8 | /
CN(C)CCCN1c2ccc(O)cc2Sc2ccc(Cl)cc21 | / | 51.3 | . | / | . | .
Cc1ccc(CNC(=O)CCS(=O)(=O)c2ccc(Cl)cc2)cc1 | . | / | / | / | / | /
C[C@H]1CN([C@@H](C)CO)C(=O)c2cc(NC(=O)c3ccncc3)ccc2O[C@H]1CN(C)C | / | . | . | . | . | .
COc1ccc(NC(=O)Nc2cccc3c2O[C@H](CN(C)Cc2ccc4c(c2)OCO4)[C@@H](C)CN([C@H](C)CO)C3=O)cc1 | / | . | . | . | . | .
CCCNC(=O)N1C[C@@H](O)COC[C@H]2O[C@H](CC(=O)N3CCN(C)CC3)CC[C@@H]21 | / | . | . | . | . | 104.9
O=C(Nc1ccc(C(=O)N2CCN(c3ccncc3)CC2)cc1)c1ccc(Br)o1 | / | . | . | . | 23.2 | /
CCCN1C[C@@H](C)[C@@H](OC)CN(C)C(=O)c2cc(NC(=O)CC(F)(F)F)ccc2OC[C@@H]1C | / | . | . | . | 55.8 | /
C[C@H](O)C#Cc1cnc2c(c1)C(=O)N([C@@H](C)CO)C[C@H](C)[C@H](CN(C)C(=O)c1ccc(F)cc1)O2 | / | . | . | . | . | .
C[C@@H]1CN([C@H](C)CO)C(=O)c2cc(NC(=O)NC3CCCCC3)ccc2O[C@@H](C)CCCCO[C@H]1CN(C)Cc1ccc2c(c1)OCO2 | / | . | . | . | 63 | .
CC(C)c1cn(CC[C@H]2CC[C@H](NS(=O)(=O)Cc3ccccc3)[C@H](CO)O2)nn1 | / | . | . | . | . | .
O=C(c1ccccc1Br)N1CCN(Cc2ccc3c(c2)OCO3)CC1 | . | . | . | . | 50.3 | .
C[C@@H]1CN([C@@H](C)CO)C(=O)c2cc(NC(=O)Nc3cccc4ccccc34)ccc2O[C@@H]1CN(C)C(=O)Nc1ccccc1 | / | . | . | . | . | 107
C[C@@H]1CN([C@@H](C)CO)C(=O)c2cc(NC(=O)Nc3ccccc3)ccc2O[C@@H](C)CCCCO[C@@H]1CN(C)S(=O)(=O)c1ccc(Cl)cc1 | / | . | . | . | . | .
CCNC(=O)C[C@H]1C=C[C@@H](NC(=O)C2CCC2)[C@H](CO)O1 | / | . | . | / | . | .
O=C(CSc1nc2c(oc3ccccc32)c(=O)n1CC1CCCO1)NCc1ccc(F)cc1 (stereo not drawn) | / | . | . | . | . | .
Cc1noc(C)c1S(=O)(=O)Nc1ccc2c(c1)C(=O)N([C@H](C)CO)C[C@H](C)[C@H](CN(C)Cc1ccc(Oc3ccccc3)cc1)O2 | / | . | . | . | . | .
SMILES | PfHsp90 yeast 2 | AF4-AF9 inh | S100A4 inh HTS | rRNA inh HTS | DENV2 CPE | Cneo AK release
COc1cccc(CN2[C@@H]3CN(C(=O)c4ccncc4)c4ccccc4[C@@H]3[C@@H]2CO)c1 | / | . | . | . | 20.8 | .
CC(=O)N(CCC(Cc1ccccc1)c1ccc2c(c1)OCO2)Cc1ccccc1F (stereo not drawn) | . | / | / | / | / | .
COc1ccc(N2CCN(C(=O)Cc3cccs3)CC2)cc1 | . | / | . | / | / | .
Cc1ccc([C@H]2C(C(=O)O)=CC[C@@H](c3cccs3)N2S(=O)(=O)c2ccc(C)cc2)cc1 | . | . | . | . | . | .
O=C(Nc1ccc(-c2csc(Nc3cccc(C(F)(F)F)c3)n2)cc1)c1cc([N+](=O)[O-])cc(C(F)(F)F)c1 | . | . | . | . | 134.6 | .
N#Cc1nc(COc2ccccc2)oc1N1CCCCCC1 | . | 26.9 | . | . | . | .
C[C@@H](NC(=O)C[C@H]1CC[C@@H]2[C@H](COC[C@H](O)CN2C(=O)Nc2ccccc2)O1)c1ccccc1 | / | . | . | . | 21 | .
CN1C(=CC=C2C=C(I)C(=O)C(I)=C2)C(C)(C)c2ccccc21 | . | . | . | . | . | .
CO[C@@H]1CN(C)C(=O)c2ccc(NC(=O)c3cc(C)on3)cc2OC[C@H](C)N(C(=O)C2CC2)C[C@H]1C | / | . | . | . | 32 | .
Cc1ccccc1S(=O)(=O)NCC[C@H]1CC[C@H](NC(=O)C2CCCC2)[C@@H](CO)O1 | / | . | . | . | . | .
O=C(CSc1nccc(=O)[nH]1)N1CCOCC1 | . | . | . | . | 115.2 | .
O=[N+]([O-])c1ccc(O)c(C2CCCCC2)c1 | 108.0 | . | . | . | . | .
COC(=O)C1=C(C)N(C)C(=NCc2ccc(OC)cc2)NC1c1ccc(F)cc1 (stereo not drawn) | / | . | . | . | 50.5 | /
Cc1cc(C)cc(NC(=O)Nc2ccc(-n3ccc(C(F)(F)F)n3)cc2)c1 | . | . | . | . | . | .
COC(=O)c1ccc(Sc2ccccn2)c([N+](=O)[O-])c1 | . | . | . | . | 87.9 | /
C[C@H]1CCCCO[C@H](CN(C)Cc2ccncc2)[C@@H](C)CN([C@@H](C)CO)C(=O)c2cc(NS(=O)(=O)c3cn(C)cn3)ccc2O1 | / | . | . | . | . | .
Fc1ccc(Nc2nc(NCc3ccco3)c3ccccc3n2)cc1 | . | / | . | -41.0 | . | .
